Data taken from ChEMBL document CHEMBL4765301, “Discovery of novel TNNI3K inhibitor suppresses pyroptosis and apoptosis in murine myocardial infarction injury” (Eur J Med Chem, 2020).

Target: Vascular endothelial growth factor receptor 1 (Homo sapiens) (UniProt P17948)
Assay: Inhibition of recombinant human FLT1 (783 to end residues) assessed as residual activity at 1 uM using KKKSPGEYVNIEFG as substrate incubated for 40 mins by [gamma-33P]-ATP scintillation counting based radiometry assay relative to control

Q: For CN1CCc2c(sc3ncnc(Nc4ccc(N(C)C)c(NC(=O)c5ccncc5)c4)c23)C1, which Activity is on record?
A: 105%

Q: For CN(C)c1ccc(Nc2ncnc3sc4c(c23)CCN(C(=O)c2ncccn2)C4)cc1NC(=O)c1ccco1, which Activity is on record?
A: 101%

Q: For CN(C)c1ccc(Nc2ncnc3sc4c(c23)CCN(C(=O)c2ncccn2)C4)cc1NC(=O)c1cccs1, which Activity is on record?
A: 104%

Q: CN(C)c1ccc(Nc2ncnc3sc4c(c23)CCN(C(=O)c2cnccn2)C4)cc1NC(=O)c1cccs1 was tested. Which Activity did it give?
A: 98%

Q: How did the Activity turn out when CN1CCc2c(sc3ncnc(Nc4ccc(N(C)C)c(NC(=O)c5cccc6ccccc56)c4)c23)C1 was run?
A: 101%

Q: Which Activity does the source give for Cc1ccc(C(=O)Nc2cc(Nc3ncnc4sc5c(c34)CCN(C)C5)ccc2N(C)C)cc1 here?
A: 97%

Q: For CN(C)c1ccc(Nc2ncnc3sc4c(c23)CCN(C(=O)c2ccccn2)C4)cc1NC(=O)c1cccs1, which Activity is on record?
A: 87%

Q: With CCC(=O)Nc1cc(Nc2ncnc3sc4c(c23)CCN(c2ncccn2)C4)ccc1N(C)C as the molecule, how does the Activity read?
A: 106%

Target: Receptor tyrosine-protein kinase erbB-2 (Homo sapiens) (UniProt P04626)
Sequence (P04626 whole entry): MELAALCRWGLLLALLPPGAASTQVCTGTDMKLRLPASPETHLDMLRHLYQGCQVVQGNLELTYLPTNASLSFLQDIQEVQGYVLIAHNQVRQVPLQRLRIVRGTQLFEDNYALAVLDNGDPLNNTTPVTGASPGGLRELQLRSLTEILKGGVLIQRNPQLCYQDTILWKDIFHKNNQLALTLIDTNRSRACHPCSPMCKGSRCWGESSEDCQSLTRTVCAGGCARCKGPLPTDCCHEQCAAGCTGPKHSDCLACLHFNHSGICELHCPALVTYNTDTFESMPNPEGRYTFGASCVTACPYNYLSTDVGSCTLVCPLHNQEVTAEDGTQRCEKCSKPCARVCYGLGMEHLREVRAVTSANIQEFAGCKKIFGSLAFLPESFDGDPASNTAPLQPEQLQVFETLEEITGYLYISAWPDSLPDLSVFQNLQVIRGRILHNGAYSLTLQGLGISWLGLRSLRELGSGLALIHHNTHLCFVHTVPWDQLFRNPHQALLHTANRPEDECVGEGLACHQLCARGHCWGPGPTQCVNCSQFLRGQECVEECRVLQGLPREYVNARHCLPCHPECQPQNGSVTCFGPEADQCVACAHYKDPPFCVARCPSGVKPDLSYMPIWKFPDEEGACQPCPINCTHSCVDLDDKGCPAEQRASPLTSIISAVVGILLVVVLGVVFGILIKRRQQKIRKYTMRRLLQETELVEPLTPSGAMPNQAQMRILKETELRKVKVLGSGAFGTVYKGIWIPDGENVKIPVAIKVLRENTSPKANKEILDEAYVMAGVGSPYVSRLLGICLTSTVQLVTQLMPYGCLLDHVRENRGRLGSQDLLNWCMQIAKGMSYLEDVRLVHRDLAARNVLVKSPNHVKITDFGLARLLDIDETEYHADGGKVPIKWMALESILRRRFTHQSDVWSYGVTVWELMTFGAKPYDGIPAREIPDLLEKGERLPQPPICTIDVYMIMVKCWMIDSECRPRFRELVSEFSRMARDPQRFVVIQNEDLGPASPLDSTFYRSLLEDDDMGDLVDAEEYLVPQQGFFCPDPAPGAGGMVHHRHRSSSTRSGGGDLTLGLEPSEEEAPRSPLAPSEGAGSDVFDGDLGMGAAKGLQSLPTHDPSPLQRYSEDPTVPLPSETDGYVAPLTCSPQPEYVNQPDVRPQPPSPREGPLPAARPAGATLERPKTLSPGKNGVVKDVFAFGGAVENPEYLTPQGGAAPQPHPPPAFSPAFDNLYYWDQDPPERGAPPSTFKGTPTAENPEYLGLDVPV
Assay: Inhibition of recombinant human HER2 (676 to end residues) assessed as residual activity at 1 uM using poly(Glu, Tyr) 4:1 as substrate incubated for 40 mins by [gamma-33P]-ATP scintillation counting based radiometry assay relative to control

Q: Which Activity does the source give for CN1CCc2c(sc3ncnc(Nc4ccc(N(C)C)c(NC(=O)c5ccncc5)c4)c23)C1 here?
A: 97%

Q: CN(C)c1ccc(Nc2ncnc3sc4c(c23)CCN(C(=O)c2ncccn2)C4)cc1NC(=O)c1ccco1 was tested. Which Activity did it give?
A: 98%

Q: How did the Activity turn out when CN(C)c1ccc(Nc2ncnc3sc4c(c23)CCN(C(=O)c2ncccn2)C4)cc1NC(=O)c1cccs1 was run?
A: 112%

Q: CN(C)c1ccc(Nc2ncnc3sc4c(c23)CCN(C(=O)c2cnccn2)C4)cc1NC(=O)c1cccs1 was tested. Which Activity did it give?
A: 113%

Q: With CN1CCc2c(sc3ncnc(Nc4ccc(N(C)C)c(NC(=O)c5cccc6ccccc56)c4)c23)C1 as the molecule, how does the Activity read?
A: 96%

Q: Which Activity does the source give for Cc1ccc(C(=O)Nc2cc(Nc3ncnc4sc5c(c34)CCN(C)C5)ccc2N(C)C)cc1 here?
A: 92%

Q: How did the Activity turn out when CN(C)c1ccc(Nc2ncnc3sc4c(c23)CCN(C(=O)c2ccccn2)C4)cc1NC(=O)c1cccs1 was run?
A: 99%

Q: For CCC(=O)Nc1cc(Nc2ncnc3sc4c(c23)CCN(c2ncccn2)C4)ccc1N(C)C, which Activity is on record?
A: 99%

Target: Epidermal growth factor receptor (Homo sapiens) (UniProt P00533)
Sequence (P00533 whole entry): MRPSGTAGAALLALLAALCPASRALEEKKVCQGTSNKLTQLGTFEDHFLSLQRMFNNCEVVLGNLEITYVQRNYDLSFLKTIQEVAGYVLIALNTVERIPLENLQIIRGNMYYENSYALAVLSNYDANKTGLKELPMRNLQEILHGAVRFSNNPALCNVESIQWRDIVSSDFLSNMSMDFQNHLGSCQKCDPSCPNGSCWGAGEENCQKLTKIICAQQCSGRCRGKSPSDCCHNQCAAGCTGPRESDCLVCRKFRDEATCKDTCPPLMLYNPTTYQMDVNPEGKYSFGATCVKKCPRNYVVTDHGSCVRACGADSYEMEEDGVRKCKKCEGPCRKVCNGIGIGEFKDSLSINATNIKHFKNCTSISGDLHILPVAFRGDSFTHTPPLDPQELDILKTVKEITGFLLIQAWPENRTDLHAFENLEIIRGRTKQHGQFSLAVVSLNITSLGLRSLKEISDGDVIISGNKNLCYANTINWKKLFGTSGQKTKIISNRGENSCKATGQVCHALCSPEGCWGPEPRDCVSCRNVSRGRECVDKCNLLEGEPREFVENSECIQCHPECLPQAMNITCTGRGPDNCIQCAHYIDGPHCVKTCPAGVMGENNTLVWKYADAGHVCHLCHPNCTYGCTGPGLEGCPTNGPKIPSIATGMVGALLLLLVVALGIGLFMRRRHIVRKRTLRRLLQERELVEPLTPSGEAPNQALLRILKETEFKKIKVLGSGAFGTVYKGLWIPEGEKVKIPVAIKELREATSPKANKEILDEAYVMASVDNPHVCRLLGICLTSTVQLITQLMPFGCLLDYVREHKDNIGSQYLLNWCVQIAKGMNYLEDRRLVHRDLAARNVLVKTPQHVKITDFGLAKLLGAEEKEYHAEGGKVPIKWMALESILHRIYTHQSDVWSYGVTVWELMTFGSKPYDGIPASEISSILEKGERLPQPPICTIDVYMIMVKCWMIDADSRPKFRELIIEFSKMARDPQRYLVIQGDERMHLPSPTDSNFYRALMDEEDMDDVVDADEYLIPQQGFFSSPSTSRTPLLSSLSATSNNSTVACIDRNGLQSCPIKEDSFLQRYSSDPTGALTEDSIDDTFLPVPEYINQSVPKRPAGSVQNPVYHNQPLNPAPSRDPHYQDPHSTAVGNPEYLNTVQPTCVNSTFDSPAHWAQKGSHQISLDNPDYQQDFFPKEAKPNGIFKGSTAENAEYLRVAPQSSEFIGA
Assay: Inhibition of recombinant human EGFR (696 to end residues) assessed as residual activity at 1 uM using poly(Glu, Tyr) 4:1 as substrate incubated for 40 mins by [gamma-33P]-ATP scintillation counting based radiometry assay relative to control

Q: CN1CCc2c(sc3ncnc(Nc4ccc(N(C)C)c(NC(=O)c5ccncc5)c4)c23)C1 was tested. Which Activity did it give?
A: 105%

Q: Which Activity does the source give for CN(C)c1ccc(Nc2ncnc3sc4c(c23)CCN(C(=O)c2ncccn2)C4)cc1NC(=O)c1ccco1 here?
A: 82%

Q: For CN(C)c1ccc(Nc2ncnc3sc4c(c23)CCN(C(=O)c2ncccn2)C4)cc1NC(=O)c1cccs1, which Activity is on record?
A: 92%

Q: For CN(C)c1ccc(Nc2ncnc3sc4c(c23)CCN(C(=O)c2cnccn2)C4)cc1NC(=O)c1cccs1, which Activity is on record?
A: 80%

Q: CN1CCc2c(sc3ncnc(Nc4ccc(N(C)C)c(NC(=O)c5cccc6ccccc56)c4)c23)C1 was tested. Which Activity did it give?
A: 98%

Q: Which Activity does the source give for Cc1ccc(C(=O)Nc2cc(Nc3ncnc4sc5c(c34)CCN(C)C5)ccc2N(C)C)cc1 here?
A: 108%

Q: With CN(C)c1ccc(Nc2ncnc3sc4c(c23)CCN(C(=O)c2ccccn2)C4)cc1NC(=O)c1cccs1 as the molecule, how does the Activity read?
A: 99%

Q: For CCC(=O)Nc1cc(Nc2ncnc3sc4c(c23)CCN(c2ncccn2)C4)ccc1N(C)C, which Activity is on record?
A: 102%

Target: T1, Serine/threonine-protein kinase TNNI3K (Homo sapiens) (UniProt Q59H18)
T1 sequence (whole entry): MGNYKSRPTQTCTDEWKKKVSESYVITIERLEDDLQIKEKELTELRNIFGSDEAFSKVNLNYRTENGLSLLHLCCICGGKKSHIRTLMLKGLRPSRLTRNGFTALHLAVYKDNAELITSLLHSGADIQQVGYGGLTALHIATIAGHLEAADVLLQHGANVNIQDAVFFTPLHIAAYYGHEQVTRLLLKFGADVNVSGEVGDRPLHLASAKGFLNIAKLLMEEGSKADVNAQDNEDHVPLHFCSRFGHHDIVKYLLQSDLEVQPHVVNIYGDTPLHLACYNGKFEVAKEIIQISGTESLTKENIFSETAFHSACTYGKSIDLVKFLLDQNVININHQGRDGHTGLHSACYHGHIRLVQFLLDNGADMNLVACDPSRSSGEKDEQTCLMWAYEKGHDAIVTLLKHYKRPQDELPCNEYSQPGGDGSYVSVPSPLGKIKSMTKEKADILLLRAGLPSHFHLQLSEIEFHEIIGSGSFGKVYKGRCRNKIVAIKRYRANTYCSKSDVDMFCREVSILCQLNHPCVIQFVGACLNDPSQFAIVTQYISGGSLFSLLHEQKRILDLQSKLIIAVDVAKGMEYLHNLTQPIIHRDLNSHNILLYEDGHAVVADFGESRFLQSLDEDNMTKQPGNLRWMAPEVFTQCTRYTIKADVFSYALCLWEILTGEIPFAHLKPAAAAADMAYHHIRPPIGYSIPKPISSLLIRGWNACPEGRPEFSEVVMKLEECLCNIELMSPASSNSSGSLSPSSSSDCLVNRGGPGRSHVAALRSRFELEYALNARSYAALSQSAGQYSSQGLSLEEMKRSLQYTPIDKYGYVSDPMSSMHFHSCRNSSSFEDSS
Assay: Inhibition of TNNI3K (unknown origin) assessed as residual activity at 1 uM using biotinylated CTnI as substrate by HTRF analysis relative to control
Summary of the method: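 TNNI3K was assayed by HTRF using a GST-tagged TNNI3K kinase domain and a biotinylated cardiac troponin I substrate peptide, followed by the two HTRF detection reagents. Compounds were screened at 1.0 µM, then IC50s were determined.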

Q: Which Activity does the source give for CN1CCc2c(sc3ncnc(Nc4ccc(N(C)C)c(NC(=O)c5ccncc5)c4)c23)C1 here?
A: 46%

Q: Which Activity does the source give for CN(C)c1ccc(Nc2ncnc3sc4c(c23)CCN(C(=O)c2ncccn2)C4)cc1NC(=O)c1ccco1 here?
A: 54%

Q: With CN(C)c1ccc(Nc2ncnc3sc4c(c23)CCN(C(=O)c2ncccn2)C4)cc1NC(=O)c1cccs1 as the molecule, how does the Activity read?
A: 49%

Q: How did the Activity turn out when CN(C)c1ccc(Nc2ncnc3sc4c(c23)CCN(C(=O)c2cnccn2)C4)cc1NC(=O)c1cccs1 was run?
A: 44%

Q: How did the Activity turn out when CN1CCc2c(sc3ncnc(Nc4ccc(N(C)C)c(NC(=O)c5cccc6ccccc56)c4)c23)C1 was run?
A: 77%

Q: Cc1ccc(C(=O)Nc2cc(Nc3ncnc4sc5c(c34)CCN(C)C5)ccc2N(C)C)cc1 was tested. Which Activity did it give?
A: 71%

Q: How did the Activity turn out when CN(C)c1ccc(Nc2ncnc3sc4c(c23)CCN(C(=O)c2ccccn2)C4)cc1NC(=O)c1cccs1 was run?
A: 40%

Q: Which Activity does the source give for CCC(=O)Nc1cc(Nc2ncnc3sc4c(c23)CCN(c2ncccn2)C4)ccc1N(C)C here?
A: 59%

Target: Vascular endothelial growth factor receptor 2 (Homo sapiens) (UniProt P35968)
Sequence (P35968 whole entry): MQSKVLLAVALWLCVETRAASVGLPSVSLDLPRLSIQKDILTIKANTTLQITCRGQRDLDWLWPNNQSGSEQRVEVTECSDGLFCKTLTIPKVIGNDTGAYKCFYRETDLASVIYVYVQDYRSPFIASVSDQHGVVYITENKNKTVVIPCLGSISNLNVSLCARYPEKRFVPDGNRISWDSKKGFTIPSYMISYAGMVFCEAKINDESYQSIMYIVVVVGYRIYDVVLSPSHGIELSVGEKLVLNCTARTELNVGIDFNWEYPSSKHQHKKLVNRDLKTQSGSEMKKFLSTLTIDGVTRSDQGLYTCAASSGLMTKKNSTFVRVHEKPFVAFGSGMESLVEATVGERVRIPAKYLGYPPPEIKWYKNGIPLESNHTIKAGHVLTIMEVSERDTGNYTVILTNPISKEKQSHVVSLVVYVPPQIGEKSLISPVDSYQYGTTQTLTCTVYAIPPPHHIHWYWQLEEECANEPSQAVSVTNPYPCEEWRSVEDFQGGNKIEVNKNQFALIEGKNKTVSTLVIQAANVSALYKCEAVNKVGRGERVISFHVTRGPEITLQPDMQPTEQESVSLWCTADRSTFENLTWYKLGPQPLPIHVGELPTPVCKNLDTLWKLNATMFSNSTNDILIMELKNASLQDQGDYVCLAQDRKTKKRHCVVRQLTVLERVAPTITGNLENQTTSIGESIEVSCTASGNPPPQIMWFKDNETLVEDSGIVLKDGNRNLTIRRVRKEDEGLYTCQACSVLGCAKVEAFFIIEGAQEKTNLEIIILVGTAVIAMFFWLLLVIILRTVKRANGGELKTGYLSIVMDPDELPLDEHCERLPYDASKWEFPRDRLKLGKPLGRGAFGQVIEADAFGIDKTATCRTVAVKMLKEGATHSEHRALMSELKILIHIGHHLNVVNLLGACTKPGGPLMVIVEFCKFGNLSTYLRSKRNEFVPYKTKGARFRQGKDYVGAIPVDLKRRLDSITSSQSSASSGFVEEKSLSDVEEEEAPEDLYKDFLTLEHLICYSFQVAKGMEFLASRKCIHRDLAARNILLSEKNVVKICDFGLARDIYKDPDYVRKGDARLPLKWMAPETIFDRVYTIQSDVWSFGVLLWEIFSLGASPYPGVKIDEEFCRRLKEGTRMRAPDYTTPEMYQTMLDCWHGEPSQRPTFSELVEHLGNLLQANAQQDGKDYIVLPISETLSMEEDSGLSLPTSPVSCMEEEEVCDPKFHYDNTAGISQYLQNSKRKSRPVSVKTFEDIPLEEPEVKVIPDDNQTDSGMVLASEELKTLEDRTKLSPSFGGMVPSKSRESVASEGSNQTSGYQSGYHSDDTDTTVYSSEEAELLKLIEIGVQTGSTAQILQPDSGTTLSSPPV
Assay: Inhibition of recombinant human KDR (790 to end residues) assessed as residual activity at 1 uM using myelin basic protein as substrate incubated for 40 mins by [gamma-33P]-ATP scintillation counting based radiometry assay relative to control

Q: CN1CCc2c(sc3ncnc(Nc4ccc(N(C)C)c(NC(=O)c5ccncc5)c4)c23)C1 was tested. Which Activity did it give?
A: 84%

Q: CN(C)c1ccc(Nc2ncnc3sc4c(c23)CCN(C(=O)c2ncccn2)C4)cc1NC(=O)c1ccco1 was tested. Which Activity did it give?
A: 81%

Q: CN(C)c1ccc(Nc2ncnc3sc4c(c23)CCN(C(=O)c2ncccn2)C4)cc1NC(=O)c1cccs1 was tested. Which Activity did it give?
A: 86%

Q: How did the Activity turn out when CN(C)c1ccc(Nc2ncnc3sc4c(c23)CCN(C(=O)c2cnccn2)C4)cc1NC(=O)c1cccs1 was run?
A: 80%

Q: For CN1CCc2c(sc3ncnc(Nc4ccc(N(C)C)c(NC(=O)c5cccc6ccccc56)c4)c23)C1, which Activity is on record?
A: 87%

Q: Which Activity does the source give for Cc1ccc(C(=O)Nc2cc(Nc3ncnc4sc5c(c34)CCN(C)C5)ccc2N(C)C)cc1 here?
A: 83%

Q: With CN(C)c1ccc(Nc2ncnc3sc4c(c23)CCN(C(=O)c2ccccn2)C4)cc1NC(=O)c1cccs1 as the molecule, how does the Activity read?
A: 73%

Q: Which Activity does the source give for CCC(=O)Nc1cc(Nc2ncnc3sc4c(c23)CCN(c2ncccn2)C4)ccc1N(C)C here?
A: 80%
